Data as given in paper PMC11868578 (Nature Communications, 2025).
≈ marks a conversion by molar mass, not a printed value.

T1: N WT (NWT) (Tomato spotted wilt virus (TSWV), UniProt P26000 1-258)
T1 sequence: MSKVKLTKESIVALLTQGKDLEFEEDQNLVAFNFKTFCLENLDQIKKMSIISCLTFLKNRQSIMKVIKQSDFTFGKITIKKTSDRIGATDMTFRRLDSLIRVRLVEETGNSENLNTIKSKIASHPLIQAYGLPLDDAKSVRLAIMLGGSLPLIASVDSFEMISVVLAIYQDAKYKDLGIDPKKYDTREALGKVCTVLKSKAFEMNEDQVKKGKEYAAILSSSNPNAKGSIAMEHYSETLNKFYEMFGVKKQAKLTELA


Tests used:
[1] = system: N-YFP IBs (N protein condensates); assay: N-YFP inclusion bodies; assay type: cell-based, Nicotiana benthamiana
TSWV = assay: Anti-TSWV assay, half-leaf method on Nicotiana glutinosa; assay type: in vivo, tomato spotted wilt virus; conditions: for Curative effect (%) / Inactive effect (%) (inactivation activity) / Protective effect (%): 500 µg/mL, half-leaf method, N. glutinosa, mean ± SD, n = 3; for EC50: Orthotospovirus tomatomaculae, in Nicotiana glutinosa
Procedure, shortened: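 Half-leaf test on healthy N. glutinosa, leaves pre-dusted with carborundum and virus extract brushed on. Curative: leaves rinsed 30 min after inoculation, then agent put on the right half. Protective: agent put on 12 h before inoculation. Inactivation: agent mixed 1:1 with virus extract on ice for 30 min, then put on the right half; left half got buffer-diluted virus. Plants grown at 25 °C day/23 °C night. Lesions counted after about 2 days. EC50 from 31.25–500 µg/mL.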

PVY = assay: Inactivation activity against PVY; assay type: in vivo; conditions: read-out: Inhibition rate (inactivation activity) against PVY
PMMoV = assay: Inactivation activity against PMMoV; assay type: in vivo; conditions: read-out: Inhibition rate (inactivation activity) against PMMoV
N WT (NWT) = target: T1, N WT (NWT); assay: BLI

Molecule	Effect on N-YFP particle number, leaves treated at 36 h ([1]; 36 hpi)	Effect on large N-YFP granules, leaves treated at 72 h ([1]; 72 hpi)	Curative effect (%) (TSWV)	Inactive effect (%) (inactivation activity) (TSWV)	Protective effect (%) (TSWV)	Inactive effect (%) (inactivation activity) (TSWV; listed as ningnanmycin)	EC50 (TSWV)	inhibition at 500 µg/mL (PVY)	inhibition at 500 µg/mL (PMMoV)	Inactive effect (%) (inactivation activity) (TSWV; listed as ribavirin)	Kd (N WT (NWT))
OCCCCCCO [1,6-hexanediol]	significant reduction in particle number	difficult to observe a significant decrease in the number of large particles									
CNCC(=O)N[C@@H](CO)C(=O)N[C@H]1[C@H](O)[C@@H](O)[C@H](n2ccc(N)nc2=O)O[C@@H]1C(N)=O [Ningnanmycin]			57.9 ± 1.5%	69.3 ± 2.4%	61.7 ± 5.2%	69.3%	149 ± 8.7 µg/mL (≈ 337 µM)	77.6%	72%		
NC(=O)c1ncn([C@@H]2O[C@H](CO)[C@@H](O)[C@H]2O)n1 [Ribavirin]			39.2 ± 3.2%	43.7 ± 7.5%	40.4 ± 6.8%		802 ± 12.6 µg/mL (≈ 3280 µM)	55.3%	56.5%	43.7%	
GAGAGCAAUUGUGUCAGAA (ssRNA) [biotinylated RNA (BLI)]											7.3 nM
